From publication PMC7555381 (International Journal of Nanomedicine, 2020) come the findings set out here.

Molecules are shown by their SMILES.

The nature of one data set: In vitro drug release. In kind it is physicochemical. The note with it: 37°C, 100 rpm. Put shortly: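 Drug release from the formulation and from free drug was tested in 900 mL of 0.1 N HCl (pH 1.2) or phosphate buffer (pH 6.8). USP apparatus I (basket) was run at 100 rpm and 37±0.2°C. Results are given as cumulative percentage released over time.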
Data set [1] deals with HCT116 (human colon cancer) tumor. Kind of data set: In vivo tumor growth inhibition in HCT116 tumor-bearing mice. Also noted: species or system BALB/c nude mice. The procedure, abridged: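 Female BALB/c nude mice, 6 weeks old, received 1×10⁷ HCT116 cells in PBS in the right dorsal flank. At 70–100 mm³, mice were randomised to the same seven arms: untreated; IV drug 3.3 or 10 mg/kg biweekly; oral aqueous drug 10 mg/kg daily; oral formulation at 2.5, 10 or 20 mg/kg daily, for 21 days. Mice were fasted 4 h before and 2 h after dosing. Caliper volume (width²×length×0.52) was recorded every 3 days, and tumors were weighed at day 21.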

Data set [2] deals with Madin–Darby Canine Kidney (MDCK) cells. The experiment in a line: In vitro cytotoxicity. It counts as cell-based. The note with it: 12 h. The procedure, abridged:
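MDCK cells seeded at 5×10³ cells/well in DMEM with 10% FBS and 1% penicillin/streptomycin, then held 24 h at 37°C. Treated with test formulations diluted in DMEM at 1, 10, 25, 50, 100, 250 and 500 µg/mL drug equivalent, with matching excipient-only controls, for 12 h. WST-8 was added for 2 h and absorbance read at 450 nm. Viability is expressed relative to untreated cells.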

For data set [3], the system named is CT26 (murine colon cancer) tumor. Kind of data set: In vivo tumor growth inhibition in CT26 tumor-bearing mice. Details: species or system BALB/c mice. Put shortly: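 Female BALB/c mice, 6 weeks old, received 1×10⁶ CT26 cells in PBS in the right dorsal flank. At 70–100 mm³, mice were randomised to seven groups of 14: untreated; IV drug 3.3 or 10 mg/kg once biweekly; oral aqueous drug 10 mg/kg daily; oral formulation at 2.5, 10 or 20 mg/kg equivalent daily, for 21 days. Mice were fasted 4 h before and 2 h after dosing. Caliper volume (width²×length×0.52) was recorded every 3 days. Day-21 tumors were weighed and stained for CD31, PCNA and TUNEL.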

[4] abbreviates: HCT116 tumors, day 21, groups OP-IV (10), ODSF (10), ODSF (20).
Setting [5] is: CT26, once-biweekly IV 10 mg/kg OP, 21 days.

On to `O=C1[O][Pt]2([NH][C@@H]3CCCC[C@H]3[NH]2)[O]C1=O` (relative stereo) [OP, cis-[(1R,2R)-1,2-cyclohexanediamine-N,N’] [oxalato(2)-O,O´] platinum], for which the Cumulative drug release result in the data set “In vitro drug release” (pH 1.2 (0.1 N HCl), at 60 min) is given as “exceeded 90%”. Further, the Cumulative drug release result in “In vitro drug release” (pH 6.8 phosphate buffer, at 120 min) is recorded as “exceeded 90%”. In data set [1] (HCT116, once-biweekly IV 3.3 mg/kg OP), the “Reduction in tumor volume compared to controls” value was found to be 33.5%. In data set [1] (setting [4]), the “Numbers of CD31-positive microvessels compared to the control and OP-S (10) groups” value is listed as “marked reductions”; the “Numbers of PCNA-positive proliferating cells compared to the control and OP-S (10) groups” value was “marked reductions”; the “TUNEL-positive apoptotic cells compared to the control and OP-S (10) groups” value was “significantly greater numbers of TUNEL-positive apoptotic cells”. Moreover, the Cell viability in data set [2] (250 µg/mL) turned out to be 74.8±6.82%. Also, in data set [2] (500 µg/mL), the Cell viability amounted to 55.3±7.79%. In data set [2], the “Concentrations at which cytotoxicity was demonstrated” value is “higher than 100 µg/mL”. Besides, in data set [3] (CT26, once-biweekly IV 3.3 mg/kg OP, 21 days), the “Inhibition of tumor growth rate compared to the control group” value came out at 40.0%. Also, in data set [3] (setting [5]), the “Tumor suppression compared to the OP-S (10) group” value came to 53.3% and the “Tumor suppression compared to the control group” value was found to be 70.2%. In addition, the “Reduction of isolated tumor mass compared to the controls” value in data set [3] (CT26, once-biweekly IV 10 mg/kg OP, day 21) is 71.7%. Moreover, in data set [3] (CT26 tumors, day 21, groups ODSF (10), ODSF (20), OP-IV (10)), the “TUNEL-positive cells (apoptosis) compared to the controls” value is “significant increases in the number of TUNEL-positive cells”. In addition, the “CD31-positive microvessels (immunohistochemistry)” value in data set [3] (CT26 tumors, day 21, groups OP-IV (3.3), OP-S (10), ODSF (10), ODSF (20)) is reported as “greater numbers of microvessels”. Also, the “Numbers of PCNA-positive cells (proliferation)” value in data set [3] (CT26 tumors, day 21, groups OP-S, OP-IV (10), ODSF (10), ODSF (20), listed as OP-S) is recorded as “significantly higher”.
